Results as given in ChEMBL document CHEMBL4118021, “Studies of TAK1-centered polypharmacology with novel covalent TAK1 inhibitors” (Bioorg Med Chem, 2017).

Tests used:
Format in all cases: cell-based
[1] = molecular target: Epidermal growth factor receptor (Homo sapiens) (UniProt P00533); test: Inhibition of EGFR in human SKCO1 cells at 1 uM after 4 hrs using biotin labeled LLGAEEKEYHAEGGKVPIK probe by mass-spectrometric analysis relative to control
[2] = molecular target: Fibroblast growth factor receptor 1 (Homo sapiens) (UniProt P11362); test: Inhibition of FGFR1 in human SKCO1 cells at 1 uM after 4 hrs using biotin labeled VAVKMLK probe by mass-spectrometric analysis relative to control; details: pooled result: one value given for 4 cell lines, strains, targets or settings
[3] = molecular target: MAP/microtubule affinity-regulating kinase 3 (Homo sapiens) (UniProt P27448); test: Inhibition of MARK3 in human SKCO1 cells at 1 uM after 4 hrs using biotin labeled DLKAENLLLDADMNIK probe by mass-spectrometric analysis relative to control
[4] = molecular target: Ribosomal protein S6 kinase beta-2 (Homo sapiens) (UniProt Q9UBS0); test: Inhibition of p70S6Kb in human SKCO1 cells at 1 uM after 4 hrs using biotin labeled DLKPENIMLSSQGHIK probe by mass-spectrometric analysis relative to control
In short: (§1)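 Live SK-CO-1 cells exposed to compound at 1 μM or DMSO for 4 h (KiNativ). Lysates then labeled with lysine-reactive ATP/ADP-biotin probe, and probe-labeled kinase peptides quantified by mass spectrometry. Percent inhibition of probe-dependent recovery calculated relative to DMSO-treated cells.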

[5] = molecular target: T1, Serine/threonine-protein kinase tousled-like 1 (Homo sapiens) (UniProt Q9UKI8); test: Inhibition of TLK1 in human SKCO1 cells at 1 uM after 4 hrs using biotin labeled YLNEIKPPIIHYDLKPGNILLVDGTACEIK probe by mass-spectrometric analysis relative to control; in short: as §1
T1 sequence (whole entry): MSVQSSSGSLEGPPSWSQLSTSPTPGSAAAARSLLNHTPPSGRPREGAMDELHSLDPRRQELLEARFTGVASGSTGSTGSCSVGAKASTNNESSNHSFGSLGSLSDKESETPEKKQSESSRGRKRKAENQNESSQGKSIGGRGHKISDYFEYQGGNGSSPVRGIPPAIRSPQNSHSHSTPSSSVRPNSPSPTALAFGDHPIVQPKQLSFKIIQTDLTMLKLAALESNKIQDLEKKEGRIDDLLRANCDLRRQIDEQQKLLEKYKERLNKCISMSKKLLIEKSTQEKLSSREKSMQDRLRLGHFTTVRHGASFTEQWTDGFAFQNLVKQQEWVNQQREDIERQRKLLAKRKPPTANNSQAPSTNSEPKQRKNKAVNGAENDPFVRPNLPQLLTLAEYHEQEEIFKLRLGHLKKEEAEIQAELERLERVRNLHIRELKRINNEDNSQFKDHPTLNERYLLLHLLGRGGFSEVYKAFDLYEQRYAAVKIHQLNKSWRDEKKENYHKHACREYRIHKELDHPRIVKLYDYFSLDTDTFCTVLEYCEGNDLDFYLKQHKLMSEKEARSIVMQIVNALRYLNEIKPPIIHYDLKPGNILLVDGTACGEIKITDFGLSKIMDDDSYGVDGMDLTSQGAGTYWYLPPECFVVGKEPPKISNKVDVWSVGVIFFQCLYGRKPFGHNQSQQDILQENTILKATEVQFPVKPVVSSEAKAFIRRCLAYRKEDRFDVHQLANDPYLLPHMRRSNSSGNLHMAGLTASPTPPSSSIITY

[6] = molecular target: T2, STE20-related kinase adapter protein beta (Homo sapiens) (UniProt Q9C0K7); test: Inhibition of STLK6 in human SKCO1 cells at 1 uM after 4 hrs using biotin labeled SIKASHILISGDGLVTLSGLSHLHSLV probe by mass-spectrometric analysis relative to control; in short: as §1
T2 sequence (whole entry): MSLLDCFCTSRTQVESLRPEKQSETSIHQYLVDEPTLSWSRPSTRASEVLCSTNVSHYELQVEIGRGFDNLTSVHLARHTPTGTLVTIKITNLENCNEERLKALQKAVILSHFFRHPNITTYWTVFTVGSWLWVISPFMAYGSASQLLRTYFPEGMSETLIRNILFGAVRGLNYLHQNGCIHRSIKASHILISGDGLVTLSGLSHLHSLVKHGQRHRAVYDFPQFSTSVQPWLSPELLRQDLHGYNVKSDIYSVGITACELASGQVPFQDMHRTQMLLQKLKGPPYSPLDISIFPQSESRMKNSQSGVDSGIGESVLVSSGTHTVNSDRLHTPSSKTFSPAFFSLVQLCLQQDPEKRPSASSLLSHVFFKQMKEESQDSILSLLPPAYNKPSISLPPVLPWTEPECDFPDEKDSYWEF

[7] = molecular target: T3, Calcium/calmodulin-dependent protein kinase type IV (Homo sapiens) (UniProt Q16566); test: Inhibition of CaMK4 in human SKCO1 cells at 1 uM after 4 hrs using biotin labeled DLKPENLLYATPAPDAPLK probe by mass-spectrometric analysis relative to control
T3 sequence (whole entry): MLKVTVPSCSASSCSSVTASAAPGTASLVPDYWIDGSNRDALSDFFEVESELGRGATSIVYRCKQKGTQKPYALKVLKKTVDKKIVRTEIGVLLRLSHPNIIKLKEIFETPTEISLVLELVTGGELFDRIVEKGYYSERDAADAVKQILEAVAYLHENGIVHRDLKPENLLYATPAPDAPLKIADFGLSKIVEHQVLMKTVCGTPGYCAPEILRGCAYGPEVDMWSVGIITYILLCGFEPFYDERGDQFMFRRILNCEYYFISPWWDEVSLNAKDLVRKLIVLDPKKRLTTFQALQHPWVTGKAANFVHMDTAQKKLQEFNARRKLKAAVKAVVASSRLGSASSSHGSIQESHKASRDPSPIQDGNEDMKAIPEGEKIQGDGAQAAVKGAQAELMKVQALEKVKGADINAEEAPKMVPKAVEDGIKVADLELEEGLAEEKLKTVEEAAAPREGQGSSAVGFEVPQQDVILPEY

Sequence of Epidermal growth factor receptor (Homo sapiens) (P00533 whole entry): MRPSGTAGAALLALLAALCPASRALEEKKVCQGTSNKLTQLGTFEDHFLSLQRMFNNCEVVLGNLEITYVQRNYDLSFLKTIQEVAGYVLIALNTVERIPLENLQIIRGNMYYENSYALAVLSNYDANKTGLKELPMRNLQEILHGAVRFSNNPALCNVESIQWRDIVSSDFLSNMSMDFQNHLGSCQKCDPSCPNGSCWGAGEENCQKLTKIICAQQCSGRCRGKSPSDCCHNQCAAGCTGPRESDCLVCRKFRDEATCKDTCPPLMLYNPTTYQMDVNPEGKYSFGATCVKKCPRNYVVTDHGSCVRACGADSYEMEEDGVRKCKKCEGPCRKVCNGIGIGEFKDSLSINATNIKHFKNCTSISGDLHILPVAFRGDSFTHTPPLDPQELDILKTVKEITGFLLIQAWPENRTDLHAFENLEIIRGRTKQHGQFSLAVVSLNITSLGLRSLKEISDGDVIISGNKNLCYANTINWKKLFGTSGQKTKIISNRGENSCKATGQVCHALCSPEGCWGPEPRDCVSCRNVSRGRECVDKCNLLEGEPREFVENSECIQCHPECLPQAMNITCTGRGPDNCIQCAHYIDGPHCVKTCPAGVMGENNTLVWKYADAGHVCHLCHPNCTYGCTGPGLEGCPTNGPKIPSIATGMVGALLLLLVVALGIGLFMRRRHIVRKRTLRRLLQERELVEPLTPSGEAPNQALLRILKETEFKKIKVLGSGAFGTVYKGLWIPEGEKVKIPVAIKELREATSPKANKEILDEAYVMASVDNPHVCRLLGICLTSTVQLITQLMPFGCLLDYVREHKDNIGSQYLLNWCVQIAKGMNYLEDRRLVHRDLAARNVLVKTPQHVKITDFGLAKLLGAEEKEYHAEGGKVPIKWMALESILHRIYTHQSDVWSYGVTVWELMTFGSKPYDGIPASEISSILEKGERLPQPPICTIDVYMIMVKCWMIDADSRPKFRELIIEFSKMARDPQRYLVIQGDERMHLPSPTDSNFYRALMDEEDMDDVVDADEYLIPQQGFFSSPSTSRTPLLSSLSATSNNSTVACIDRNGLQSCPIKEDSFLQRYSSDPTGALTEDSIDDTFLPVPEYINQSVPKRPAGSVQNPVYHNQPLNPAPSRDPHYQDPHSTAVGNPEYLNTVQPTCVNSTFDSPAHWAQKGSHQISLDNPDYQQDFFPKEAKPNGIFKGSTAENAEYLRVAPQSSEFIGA
Sequence of Fibroblast growth factor receptor 1 (Homo sapiens) (P11362 22-822 limits assumed): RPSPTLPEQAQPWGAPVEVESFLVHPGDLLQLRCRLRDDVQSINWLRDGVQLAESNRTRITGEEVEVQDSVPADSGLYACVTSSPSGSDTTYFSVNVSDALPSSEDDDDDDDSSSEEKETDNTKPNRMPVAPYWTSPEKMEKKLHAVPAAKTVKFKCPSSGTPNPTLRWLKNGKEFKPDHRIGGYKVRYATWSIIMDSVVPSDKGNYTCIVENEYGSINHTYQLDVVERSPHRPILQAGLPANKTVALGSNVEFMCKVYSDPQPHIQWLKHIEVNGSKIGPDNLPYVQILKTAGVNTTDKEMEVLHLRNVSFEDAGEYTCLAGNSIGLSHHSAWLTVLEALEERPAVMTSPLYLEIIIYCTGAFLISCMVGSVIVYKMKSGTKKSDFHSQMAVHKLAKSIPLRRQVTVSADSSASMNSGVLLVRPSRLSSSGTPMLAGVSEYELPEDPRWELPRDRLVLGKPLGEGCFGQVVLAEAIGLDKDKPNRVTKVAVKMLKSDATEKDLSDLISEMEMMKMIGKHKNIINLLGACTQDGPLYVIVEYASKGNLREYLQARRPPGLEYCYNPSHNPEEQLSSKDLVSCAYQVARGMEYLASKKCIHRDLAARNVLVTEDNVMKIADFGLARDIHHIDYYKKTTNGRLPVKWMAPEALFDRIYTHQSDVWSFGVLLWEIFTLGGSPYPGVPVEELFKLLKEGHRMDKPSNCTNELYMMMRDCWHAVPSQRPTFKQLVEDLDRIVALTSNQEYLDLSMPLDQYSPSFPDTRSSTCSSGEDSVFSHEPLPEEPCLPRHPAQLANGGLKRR
Sequence of Ribosomal protein S6 kinase beta-2 (Homo sapiens) (Q9UBS0 whole entry): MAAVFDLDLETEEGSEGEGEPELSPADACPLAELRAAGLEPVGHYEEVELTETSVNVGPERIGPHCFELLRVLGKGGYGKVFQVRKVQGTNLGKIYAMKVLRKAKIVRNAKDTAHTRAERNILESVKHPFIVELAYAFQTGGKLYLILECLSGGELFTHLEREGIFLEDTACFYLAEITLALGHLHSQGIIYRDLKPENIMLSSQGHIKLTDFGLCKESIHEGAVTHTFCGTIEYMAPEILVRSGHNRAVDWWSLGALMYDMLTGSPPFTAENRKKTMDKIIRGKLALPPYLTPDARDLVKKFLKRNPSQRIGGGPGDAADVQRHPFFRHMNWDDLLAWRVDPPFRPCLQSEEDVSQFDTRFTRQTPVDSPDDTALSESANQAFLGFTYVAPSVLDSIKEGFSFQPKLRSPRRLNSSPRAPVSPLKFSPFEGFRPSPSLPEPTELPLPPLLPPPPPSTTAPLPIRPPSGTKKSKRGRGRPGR
Sequence of MAP/microtubule affinity-regulating kinase 3 (Homo sapiens) (P27448 whole entry, looked up): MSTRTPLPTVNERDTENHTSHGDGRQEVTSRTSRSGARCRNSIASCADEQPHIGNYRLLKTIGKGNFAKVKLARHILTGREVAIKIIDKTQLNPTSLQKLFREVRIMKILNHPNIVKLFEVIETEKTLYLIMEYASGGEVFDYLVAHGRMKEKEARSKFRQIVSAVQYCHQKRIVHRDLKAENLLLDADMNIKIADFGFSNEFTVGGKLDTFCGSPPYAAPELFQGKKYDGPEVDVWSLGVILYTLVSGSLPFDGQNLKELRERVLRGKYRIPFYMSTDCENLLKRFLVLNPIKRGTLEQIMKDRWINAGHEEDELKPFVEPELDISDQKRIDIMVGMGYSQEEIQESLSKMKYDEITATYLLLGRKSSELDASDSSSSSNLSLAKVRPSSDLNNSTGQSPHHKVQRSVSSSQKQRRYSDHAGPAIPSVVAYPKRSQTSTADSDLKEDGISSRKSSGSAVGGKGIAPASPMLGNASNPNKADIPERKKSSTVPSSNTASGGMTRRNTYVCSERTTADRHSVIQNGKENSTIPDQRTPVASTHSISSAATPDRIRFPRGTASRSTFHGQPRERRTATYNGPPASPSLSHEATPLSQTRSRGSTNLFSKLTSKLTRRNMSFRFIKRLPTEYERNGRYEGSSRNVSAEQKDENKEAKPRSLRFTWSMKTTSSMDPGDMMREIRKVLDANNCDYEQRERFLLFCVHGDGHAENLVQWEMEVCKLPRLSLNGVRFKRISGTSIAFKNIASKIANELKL

Row | Structure (SMILES) | inhibition [1] | inhibition [2] | inhibition [3] | inhibition [4] | inhibition [5] | inhibition [6] | inhibition [7]
1 | COc1cc(O)c2c(c1)/C=C/C[C@H](O)[C@H](O)C(=O)/C=C\C[C@H](C)OC2=O | 14.5% | 18.4% | 3.6% | 54.6% | 19.3% | 24.9% | 30.6%
2 | C=CC(=O)Nc1ccccc1Oc1nc(Nc2cnn(CCOC)c2)ncc1Cl | 28.6% | 7.6% | -8.4% | -1.5% | 11.3% | 34.4% | -7.4%
3 | C=CC(=O)Nc1ccccc1Nc1nc(Nc2ccc(N3CCN(C)CC3)cc2)ncc1Cl | 47.6% | 33.7% | -7.2% | 3.3% | 2.3% | 27.1% | -2.6%
